Where a SMILES comes first, the peptide text is derived from it. [ ]: non-standard residue; d: D form. The star is where a group is joined. X1 = Nc1nccc(-c2ccc(C(=O)*)s2)n1; Ahx = NCCCCCC(=O)O
What was measured:
[1] = biological target: Ribosomal protein S6 kinase alpha-2 (Homo sapiens) (UniProt Q15349); experiment: Inhibition of RSK3 at 100 nM relative to control
In short: (§1)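 Kinase panel screen with the inhibitor at 100 nM and ATP at a concentration of about Km for each kinase. Activity was expressed as percent inhibition relative to control incubations that lacked inhibitor. Values are means of duplicate determinations, and the difference between the duplicates is also reported.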

[2] = biological target: Protein kinase C delta type (Homo sapiens) (UniProt Q05655); experiment: Inhibition of PKCdelta at 100 nM relative to control
In short: (§2)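 Kinase panel screen with inhibitor at 100 nM and ATP at about the Km of each kinase. Activity is given as percent inhibition relative to control incubations with the inhibitor omitted. Values are means of duplicate determinations, with the spread reported as the difference between duplicates.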

[3] = biological target: Ribosomal protein S6 kinase alpha-3 (Homo sapiens) (UniProt P51812); experiment: Inhibition of RSK2 at 100 nM relative to control; in short: as §2
[4] = biological target: cAMP-dependent protein kinase catalytic subunit alpha (Homo sapiens, UniProt P17612); experiment: Inhibition of PKA Calpha at 100 nM relative to control; in short: as §2
[5] = biological target: RAC-beta serine/threonine-protein kinase (Homo sapiens) (UniProt P31751); experiment: Inhibition of PKBbeta at 100 nM relative to control; in short: as §2
[6] = biological target: AMP-activated protein kinase (AMPK) alpha-1/beta-1/gamma-1 (Homo sapiens) (UniProt P54619+Q9Y478+Q13131); experiment: Inhibition of AMPK alpha-1/beta-1/gamma-1 at 100 nM relative to control; format: protein-complex assay; in short: as §2
[7] = biological target: RAC-gamma serine/threonine-protein kinase (Homo sapiens, UniProt Q9Y243); experiment: Inhibition of PKBgamma at 100 nM relative to control; in short: as §2
[8] = biological target: Protein kinase C beta type (Homo sapiens) (UniProt P05771); experiment: Inhibition of PKCbeta1 at 100 nM relative to control; in short: as §2
[9] = biological target: Proto-oncogene tyrosine-protein kinase Src (Homo sapiens) (UniProt P12931); experiment: Inhibition of SRC at 100 nM relative to control; in short: as §1
[10] = biological target: Serine/threonine-protein kinase Sgk2 (Homo sapiens) (UniProt Q9HBY8); experiment: Inhibition of SGK2 at 100 nM relative to control; in short: as §1
[11] = biological target: Calcium/calmodulin-dependent protein kinase type 1D (Homo sapiens) (UniProt Q8IU85); experiment: Inhibition of CaMK 1delta at 100 nM relative to control; in short: as §2
[12] = biological target: Cyclin-dependent kinase 2/cyclin A (Homo sapiens) (UniProt P24941+P20248+P78396); experiment: Inhibition of CDK2/cyclin A at 100 nM relative to control; format: protein-complex assay; in short: as §2
[13] = biological target: Death-associated protein kinase 3 (Homo sapiens) (UniProt O43293); experiment: Inhibition of DAPK3 at 100 nM relative to control; in short: as §2
[14] = biological target: Serine/threonine-protein kinase D2 (Homo sapiens) (UniProt Q9BZL6); experiment: Inhibition of PKD2 at 100 nM relative to control; in short: as §2
[15] = biological target: Serine/threonine-protein kinase pim-2 (Homo sapiens) (UniProt Q9P1W9); experiment: Inhibition of PIM2 at 100 nM relative to control; in short: as §2
[16] = biological target: Ribosomal protein S6 kinase beta-1 (Homo sapiens) (UniProt P23443); experiment: Inhibition of p70S6 at 100 nM relative to control; in short: as §1
[17] = biological target: Protein kinase C zeta type (Homo sapiens) (UniProt Q05513); experiment: Inhibition of PKCzeta at 100 nM relative to control; in short: as §2
[18] = biological target: Maternal embryonic leucine zipper kinase (Homo sapiens) (UniProt Q14680); experiment: Inhibition of MELK at 100 nM relative to control; in short: as §2
[19] = biological target: Serine/threonine-protein kinase Sgk1 (Homo sapiens) (UniProt O00141); experiment: Inhibition of SGK1 at 100 nM relative to control; in short: as §1
[20] = biological target: Protein kinase C alpha type (Homo sapiens) (UniProt P17252); experiment: Inhibition of PKCalpha at 100 nM relative to control; in short: as §2
[21] = biological target: Serine/threonine-protein kinase D1 (Homo sapiens) (UniProt Q15139); experiment: Inhibition of PKCmu at 100 nM relative to control; in short: as §2
[22] = biological target: cGMP-dependent protein kinase 2 (Homo sapiens) (UniProt Q13237); experiment: Inhibition of PKG2 at 100 nM relative to control; in short: as §2
[23] = biological target: Ribosomal protein S6 kinase alpha-1 (Homo sapiens) (UniProt Q15418); experiment: Inhibition of RSK1 at 100 nM relative to control; in short: as §2
[24] = biological target: Glycogen synthase kinase-3 beta (Homo sapiens) (UniProt P49841); experiment: Inhibition of GSK3-beta at 100 nM relative to control; in short: as §2
[25] = biological target: Serine/threonine-protein kinase pim-1 (Homo sapiens) (UniProt P11309); experiment: Inhibition of PIM1 at 100 nM relative to control; in short: as §2
[26] = biological target: Ribosomal protein S6 kinase alpha-5 (Homo sapiens) (UniProt O75582); experiment: Inhibition of MSK1 at 100 nM relative to control; in short: as §2
[27] = biological target: Serine/threonine-protein kinase D3 (Homo sapiens) (UniProt O94806); experiment: Inhibition of PKD3 at 100 nM relative to control; in short: as §2
[28] = biological target: Serine/threonine-protein kinase PAK 6 (Homo sapiens) (UniProt Q9NQU5); experiment: Inhibition of PAK6 at 100 nM relative to control; in short: as §2
[29] = biological target: Serine/threonine-protein kinase Chk2 (Homo sapiens) (UniProt O96017); experiment: Inhibition of CHK2 at 100 nM relative to control; in short: as §2
[30] = biological target: 3-phosphoinositide-dependent protein kinase 1 (Homo sapiens) (UniProt O15530); experiment: Inhibition of PDK1 at 100 nM relative to control
[31] = biological target: cAMP-dependent protein kinase catalytic subunit PRKX (Homo sapiens) (UniProt P51817); experiment: Inhibition of PRKX at 100 nM relative to control; in short: as §2
[32] = biological target: Rho-associated protein kinase 2 (Homo sapiens, UniProt O75116); experiment: Inhibition of ROCK2 at 100 nM relative to control; in short: as §2
[33] = biological target: Glycogen synthase kinase-3 alpha (Homo sapiens) (UniProt P49840); experiment: Inhibition of GSK3alpha at 100 nM relative to control; in short: as §2
[34] = biological target: Ribosomal protein S6 kinase alpha-4 (Homo sapiens) (UniProt O75676); experiment: Inhibition of MSK2 at 100 nM relative to control; in short: as §2
[35] = biological target: Protein kinase C iota type (Homo sapiens) (UniProt P41743); experiment: Inhibition of PKCiota at 100 nM relative to control; in short: as §2
[36] = biological target: Serine/threonine-protein kinase PAK 4 (Homo sapiens) (UniProt O96013); experiment: Inhibition of PAK4 at 100 nM relative to control; in short: as §2
[37] = biological target: Rho-associated protein kinase 1 (Homo sapiens) (UniProt Q13464); experiment: Inhibition of ROCK1 at 100 nM relative to control; in short: as §2
[38] = biological target: Serine/threonine-protein kinase Chk1 (Homo sapiens) (UniProt O14757); experiment: Inhibition of CHK1 at 100 nM relative to control; in short: as §2
[39] = biological target: Protein kinase C eta type (Homo sapiens) (UniProt P24723); experiment: Inhibition of PKCeta at 100 nM relative to control; in short: as §2
[40] = biological target: Aurora kinase A (Homo sapiens) (UniProt O14965); experiment: Inhibition of Aurora A at 100 nM relative to control; in short: as §2
[41] = biological target: Protein kinase C beta type (Homo sapiens) (UniProt P05771); experiment: Inhibition of PKCbeta2 at 100 nM relative to control; in short: as §2
[42] = biological target: Protein kinase C epsilon type (Homo sapiens) (UniProt Q02156); experiment: Inhibition of PKCepsilon at 100 nM relative to control; in short: as §2
[43] = biological target: Protein kinase C gamma type (Homo sapiens) (UniProt P05129); experiment: Inhibition of PKCgamma at 100 nM relative to control; in short: as §2
[44] = biological target: RAC-alpha serine/threonine-protein kinase (Homo sapiens) (UniProt P31749); experiment: Inhibition of PKBalpha at 100 nM relative to control; in short: as §2
[45] = biological target: Serine/threonine-protein kinase PAK 3 (Homo sapiens) (UniProt O75914); experiment: Inhibition of PAK3 at 100 nM relative to control; in short: as §2
[46] = Inhibition of PKG1 at 100 nM relative to control; in short: as §2
[47] = biological target: Protein kinase C theta type (Homo sapiens) (UniProt Q04759); experiment: Inhibition of PKCtheta at 100 nM relative to control; in short: as §2
[48] = biological target: Calcium/calmodulin-dependent protein kinase type II subunit alpha (Homo sapiens) (UniProt Q9UQM7); experiment: Inhibition of CaMK2alpha at 100 nM relative to control; in short: as §2
[49] = biological target: Calcium/calmodulin-dependent protein kinase type II subunit beta (Homo sapiens) (UniProt Q13554); experiment: Inhibition of CaMK2beta at 100 nM relative to control; in short: as §2
Calcium/calmodulin-dependent protein kinase type II subunit beta (Homo sapiens), sequence (Q13554 whole entry): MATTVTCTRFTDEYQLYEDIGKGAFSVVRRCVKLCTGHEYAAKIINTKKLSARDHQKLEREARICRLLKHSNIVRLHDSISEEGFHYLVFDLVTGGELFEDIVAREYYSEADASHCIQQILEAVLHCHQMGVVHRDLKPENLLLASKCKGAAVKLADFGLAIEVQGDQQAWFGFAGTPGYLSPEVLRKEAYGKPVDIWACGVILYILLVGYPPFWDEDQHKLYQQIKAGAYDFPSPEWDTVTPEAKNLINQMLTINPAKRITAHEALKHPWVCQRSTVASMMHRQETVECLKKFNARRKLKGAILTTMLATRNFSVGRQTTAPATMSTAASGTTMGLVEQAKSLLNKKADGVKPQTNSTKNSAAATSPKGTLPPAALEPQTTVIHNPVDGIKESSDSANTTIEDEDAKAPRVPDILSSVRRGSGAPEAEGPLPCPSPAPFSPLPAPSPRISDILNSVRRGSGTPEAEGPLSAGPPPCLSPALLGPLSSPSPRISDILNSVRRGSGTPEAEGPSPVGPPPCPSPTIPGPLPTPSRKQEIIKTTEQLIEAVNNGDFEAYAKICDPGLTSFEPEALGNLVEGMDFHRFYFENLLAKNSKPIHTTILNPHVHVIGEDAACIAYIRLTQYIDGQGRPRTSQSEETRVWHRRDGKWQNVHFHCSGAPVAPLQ

Protein kinase C beta type (Homo sapiens), sequence (P05771 2-671 limits assumed): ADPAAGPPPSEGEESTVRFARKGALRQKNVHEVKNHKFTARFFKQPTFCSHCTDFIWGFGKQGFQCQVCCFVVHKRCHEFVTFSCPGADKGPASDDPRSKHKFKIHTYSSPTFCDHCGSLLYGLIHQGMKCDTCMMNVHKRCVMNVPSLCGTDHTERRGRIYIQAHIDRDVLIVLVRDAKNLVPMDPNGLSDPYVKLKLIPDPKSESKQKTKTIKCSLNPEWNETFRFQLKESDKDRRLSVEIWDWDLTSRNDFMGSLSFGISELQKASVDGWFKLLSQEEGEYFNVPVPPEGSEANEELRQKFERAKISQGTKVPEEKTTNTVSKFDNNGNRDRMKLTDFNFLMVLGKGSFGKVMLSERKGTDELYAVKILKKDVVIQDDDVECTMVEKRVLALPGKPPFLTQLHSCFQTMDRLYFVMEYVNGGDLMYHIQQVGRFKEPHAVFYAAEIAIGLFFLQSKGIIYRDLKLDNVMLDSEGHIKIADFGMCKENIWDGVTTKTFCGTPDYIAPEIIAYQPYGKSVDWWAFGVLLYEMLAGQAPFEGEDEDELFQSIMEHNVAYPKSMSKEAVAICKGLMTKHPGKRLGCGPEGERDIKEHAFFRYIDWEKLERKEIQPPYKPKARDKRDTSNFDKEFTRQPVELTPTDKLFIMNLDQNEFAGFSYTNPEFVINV
AMP-activated protein kinase (AMPK) alpha-1/beta-1/gamma-1 (Homo sapiens), sequence (P54619 whole entry): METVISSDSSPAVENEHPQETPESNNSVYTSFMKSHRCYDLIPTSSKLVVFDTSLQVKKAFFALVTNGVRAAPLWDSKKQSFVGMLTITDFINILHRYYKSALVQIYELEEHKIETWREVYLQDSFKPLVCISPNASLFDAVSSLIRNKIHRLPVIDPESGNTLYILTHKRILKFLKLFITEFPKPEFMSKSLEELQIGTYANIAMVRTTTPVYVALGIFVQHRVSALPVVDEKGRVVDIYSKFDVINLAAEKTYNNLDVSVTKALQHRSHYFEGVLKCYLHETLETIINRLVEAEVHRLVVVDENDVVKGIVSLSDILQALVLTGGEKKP
AMP-activated protein kinase (AMPK) alpha-1/beta-1/gamma-1 (Homo sapiens), sequence (Q13131 whole entry partner): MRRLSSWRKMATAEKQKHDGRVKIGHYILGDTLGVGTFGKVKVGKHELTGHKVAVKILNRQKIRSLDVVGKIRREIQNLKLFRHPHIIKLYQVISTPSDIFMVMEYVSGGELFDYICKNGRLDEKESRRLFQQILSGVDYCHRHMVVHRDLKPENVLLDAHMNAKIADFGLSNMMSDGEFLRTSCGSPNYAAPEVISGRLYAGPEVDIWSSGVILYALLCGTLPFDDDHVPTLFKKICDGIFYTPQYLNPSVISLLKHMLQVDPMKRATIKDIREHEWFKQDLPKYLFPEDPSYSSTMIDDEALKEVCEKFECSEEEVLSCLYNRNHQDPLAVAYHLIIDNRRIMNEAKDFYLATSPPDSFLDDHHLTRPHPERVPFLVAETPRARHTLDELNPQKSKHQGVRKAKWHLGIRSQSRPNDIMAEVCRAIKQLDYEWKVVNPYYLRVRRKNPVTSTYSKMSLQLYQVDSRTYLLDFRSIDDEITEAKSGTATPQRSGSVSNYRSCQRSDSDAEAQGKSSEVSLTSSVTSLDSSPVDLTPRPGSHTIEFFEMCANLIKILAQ
AMP-activated protein kinase (AMPK) alpha-1/beta-1/gamma-1 (Homo sapiens), sequence (Q9Y478 2-270 partner limits assumed): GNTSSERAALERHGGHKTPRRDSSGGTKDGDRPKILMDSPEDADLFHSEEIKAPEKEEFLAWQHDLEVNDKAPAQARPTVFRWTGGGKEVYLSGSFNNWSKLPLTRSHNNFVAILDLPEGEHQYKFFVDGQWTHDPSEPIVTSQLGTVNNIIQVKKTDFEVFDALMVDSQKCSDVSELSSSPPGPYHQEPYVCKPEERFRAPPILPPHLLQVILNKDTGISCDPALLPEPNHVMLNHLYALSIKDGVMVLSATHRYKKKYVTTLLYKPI
Ribosomal protein S6 kinase beta-1 (Homo sapiens), sequence (P23443 whole entry, looked up): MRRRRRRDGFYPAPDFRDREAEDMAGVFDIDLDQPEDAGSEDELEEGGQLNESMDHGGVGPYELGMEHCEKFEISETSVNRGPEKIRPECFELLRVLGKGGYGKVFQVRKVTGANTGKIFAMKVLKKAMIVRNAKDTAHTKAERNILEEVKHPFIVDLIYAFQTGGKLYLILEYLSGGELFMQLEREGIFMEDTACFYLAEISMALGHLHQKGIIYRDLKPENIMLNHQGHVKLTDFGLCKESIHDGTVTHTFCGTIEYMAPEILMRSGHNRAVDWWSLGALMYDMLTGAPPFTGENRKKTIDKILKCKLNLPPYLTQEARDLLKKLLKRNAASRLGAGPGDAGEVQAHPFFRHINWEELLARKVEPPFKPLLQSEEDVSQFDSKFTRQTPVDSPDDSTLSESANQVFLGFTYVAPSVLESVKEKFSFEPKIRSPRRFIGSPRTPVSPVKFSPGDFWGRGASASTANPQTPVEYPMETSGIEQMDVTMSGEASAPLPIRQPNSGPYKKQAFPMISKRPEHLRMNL
Serine/threonine-protein kinase Chk2 (Homo sapiens), sequence (O96017 whole entry): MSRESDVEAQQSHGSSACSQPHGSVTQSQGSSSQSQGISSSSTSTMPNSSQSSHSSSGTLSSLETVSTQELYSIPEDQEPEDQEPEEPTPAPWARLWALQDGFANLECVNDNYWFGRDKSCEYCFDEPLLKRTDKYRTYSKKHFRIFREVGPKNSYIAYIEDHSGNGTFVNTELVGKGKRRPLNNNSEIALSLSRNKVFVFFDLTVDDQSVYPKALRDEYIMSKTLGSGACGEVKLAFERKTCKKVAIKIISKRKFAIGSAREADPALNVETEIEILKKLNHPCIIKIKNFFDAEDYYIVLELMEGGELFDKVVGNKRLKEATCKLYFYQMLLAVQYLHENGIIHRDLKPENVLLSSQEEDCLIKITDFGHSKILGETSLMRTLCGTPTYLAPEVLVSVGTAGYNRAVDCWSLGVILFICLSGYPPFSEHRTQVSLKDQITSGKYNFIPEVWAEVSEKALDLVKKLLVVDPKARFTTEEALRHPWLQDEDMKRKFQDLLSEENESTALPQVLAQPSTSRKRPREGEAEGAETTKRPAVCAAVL

Compound `N=C(N)NCCC[C@@H](NC(=O)[C@@H](CCCNC(=N)N)NC(=O)[C@@H](CCCNC(=N)N)NC(=O)[C@@H](CCCNC(=N)N)NC(=O)[C@@H](CCCNC(=N)N)NC(=O)[C@@H](CCCNC(=N)N)NC(=O)CCCCCNC(=O)[C@@H](CCCCN)NC(=O)CCCCCNC(=O)c1ccc(-c2ccnc(N)n2)s1)C(N)=O` ({X1-Ahx}-[dK][Ahx][dR][dR][dR][dR][dR][dR]-NH2) has an inhibition [1] of 97%, an inhibition [2] of 97% and an inhibition [3] of 103%. It also gave an inhibition [4] of 104%, an inhibition [5] of 80% and an inhibition [6] of 41%. It also gave an inhibition [7] of 100%, an inhibition [8] of 100% and an inhibition [9] of 26%. The inhibition [10] was 91%, the inhibition [11] was 25% and the inhibition [12] was 6%. It also gave an inhibition [13] of 44%, an inhibition [14] of 79% and an inhibition [15] of 95%. For the same compound, the inhibition [16] was 99%, the inhibition [17] was 38% and the inhibition [18] was 83%. It also gave an inhibition [19] of 97%, an inhibition [20] of 92% and an inhibition [21] of 93%. It also gave an inhibition [22] of 78%, an inhibition [23] of 97% and an inhibition [24] of 4%. It also gave an inhibition [25] of 97%, an inhibition [26] of 112% and an inhibition [27] of 90%. It also gave an inhibition [28] of 70%, an inhibition [29] of 33% and an inhibition [30] of 65%. It also gave an inhibition [31] of 106%, an inhibition [32] of 106% and an inhibition [33] of 8%. For the same compound, the inhibition [34] was 112%, the inhibition [35] was 24% and the inhibition [36] was 21%. For the same compound, the inhibition [37] was 106%, the inhibition [38] was 82% and the inhibition [39] was 106%. The inhibition [40] was 46%, the inhibition [41] was 104% and the inhibition [42] was 103%. For the same compound, the inhibition [43] was 108%, the inhibition [44] was 97% and the inhibition [45] was 69%. For the same compound, the inhibition [46] was 105%, the inhibition [47] was 91% and the inhibition [48] was 10%. The inhibition [49] was 22%.
